Experimental data published in ChEMBL document CHEMBL1137403, “Discovery of 2-[4-{{2-(2S,5R)-2-cyano-5-ethynyl-1-pyrrolidinyl]-2-oxoethyl]amino]- 4-methyl-1-piperidinyl]-4-pyridinecarboxylic acid (ABT-279): a very potent, selective, effective, and well-tolerated inhibitor of dipeptidyl peptidase-IV, useful for the treatment of diabetes” (J Med Chem, 2006).
The source made the active and inactive calls. No cut-off for these calls is given here.

How the values were obtained:
Mus musculus = assay: Clastogenicity in mouse upto 2000 mg/kg; assay type: functional, organism-based; set-up: dose 2000 mg/kg
Outline: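 Murine in vivo clastogenicity test, dosed at up to 2000 mg/kg.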

Rattus norvegicus [1] = species: Rattus norvegicus; assay: Insulin level in Zucker rat after 10 mins; assay type: functional
Outline: (§1)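 Female ZDF rats, 10 weeks old, fasted overnight, then dosed orally with vehicle or drug. Four hours after dosing (t = 0) they had free access for 4 h to a liquid mixed meal (Ensure). Plasma was sampled for drug level, active GLP-1, insulin, glucagon and glucose.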

[2] = AUC (0-24h) in dog; assay type: ADME, organism-based, Canis lupus familiaris; set-up: time < 24 hr; settings: plasma
[3] = Volume of distribution in Sprague-Dawley rat at 5 mg/kg, iv; assay type: ADME, organism-based; set-up: dose 5 mg/kg, route intravenous; settings: in vivo, read-out: Vss
Cytochrome P450 3A4 = Cytochrome P450 3A4 (Homo sapiens, UniProt P08684); assay: Inhibition of CYP3A4; assay type: ADME
Sequence of Cytochrome P450 3A4 (P08684 whole entry): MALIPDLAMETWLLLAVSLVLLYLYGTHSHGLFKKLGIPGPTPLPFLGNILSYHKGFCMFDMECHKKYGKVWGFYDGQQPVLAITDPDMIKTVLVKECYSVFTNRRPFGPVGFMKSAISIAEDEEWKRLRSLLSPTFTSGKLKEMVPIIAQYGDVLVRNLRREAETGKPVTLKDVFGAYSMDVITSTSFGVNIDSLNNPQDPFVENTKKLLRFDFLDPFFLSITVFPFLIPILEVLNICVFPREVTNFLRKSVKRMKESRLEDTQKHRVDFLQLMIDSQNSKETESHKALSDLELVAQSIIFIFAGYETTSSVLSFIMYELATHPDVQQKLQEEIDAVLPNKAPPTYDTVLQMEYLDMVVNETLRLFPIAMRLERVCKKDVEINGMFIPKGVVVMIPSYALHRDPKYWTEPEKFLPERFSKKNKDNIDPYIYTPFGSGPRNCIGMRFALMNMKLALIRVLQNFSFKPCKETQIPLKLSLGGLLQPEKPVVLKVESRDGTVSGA

[4] = Drug level in Zucker rat plasma after 4 hrs at 1 mg/kg; assay type: ADME, organism-based; set-up: dose 1 mg/kg; settings: read-out: Drug uptake; outline: as §1
Rattus norvegicus [5] = species: Rattus norvegicus; assay: Reduction in glucagon level in Zucker rat after 30 mins relative to control; assay type: functional; set-up: scale not given: the % may be the effect or the level left; outline: as §1
[6] = AUC (0-24h) in rat; assay type: ADME, organism-based; set-up: time < 24 hr; settings: plasma
[7] = Cmax in Beagle dog at 2.5 mg/kg, po; assay type: ADME, organism-based, Canis lupus familiaris; set-up: dose 2.5 mg/kg, route oral; settings: in vivo
[8] = Cmax in cynomolgus monkey at 2.5 mg/kg, po; assay type: ADME, organism-based, Macaca fascicularis; set-up: dose 2.5 mg/kg, route oral; settings: in vivo
Dipeptidyl peptidase 2 = Dipeptidyl peptidase 2 (Homo sapiens, UniProt Q9UHL4); assay: Inhibition of DPP7
[9] = Plasma clearance in cynomolgus monkey at 2.5 mg/kg, iv; assay type: ADME, organism-based, Macaca fascicularis; set-up: dose 2.5 mg/kg, route intravenous
Dipeptidyl peptidase 9 = Dipeptidyl peptidase 9 (Homo sapiens, UniProt Q86TI2)
Sequence of Dipeptidyl peptidase 9 (Q86TI2 whole entry): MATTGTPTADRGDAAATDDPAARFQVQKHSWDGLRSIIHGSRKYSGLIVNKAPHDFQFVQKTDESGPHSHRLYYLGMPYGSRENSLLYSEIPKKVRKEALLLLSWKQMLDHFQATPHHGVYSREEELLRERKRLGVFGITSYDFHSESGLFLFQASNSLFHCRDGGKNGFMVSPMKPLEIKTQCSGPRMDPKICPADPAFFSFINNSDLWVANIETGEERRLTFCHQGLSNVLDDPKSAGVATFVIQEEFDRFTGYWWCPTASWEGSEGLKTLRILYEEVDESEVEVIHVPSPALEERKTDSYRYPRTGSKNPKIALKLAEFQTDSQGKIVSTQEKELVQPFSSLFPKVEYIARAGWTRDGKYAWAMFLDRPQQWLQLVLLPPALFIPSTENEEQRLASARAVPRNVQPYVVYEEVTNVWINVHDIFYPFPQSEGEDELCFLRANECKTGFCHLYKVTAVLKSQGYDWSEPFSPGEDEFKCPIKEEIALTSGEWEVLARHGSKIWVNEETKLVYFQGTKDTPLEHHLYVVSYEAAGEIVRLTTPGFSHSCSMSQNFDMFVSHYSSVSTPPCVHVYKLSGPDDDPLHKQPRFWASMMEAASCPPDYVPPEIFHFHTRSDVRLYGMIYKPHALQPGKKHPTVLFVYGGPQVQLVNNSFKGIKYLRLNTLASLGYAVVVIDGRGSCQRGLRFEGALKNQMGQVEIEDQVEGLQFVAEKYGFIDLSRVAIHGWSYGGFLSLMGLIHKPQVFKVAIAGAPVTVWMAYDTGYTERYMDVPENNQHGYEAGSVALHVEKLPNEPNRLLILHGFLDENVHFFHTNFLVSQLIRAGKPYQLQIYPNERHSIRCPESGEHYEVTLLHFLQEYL

[10] = Half life in cynomolgus monkey at 2.5 mg/kg, po; assay type: ADME, organism-based, Macaca fascicularis; set-up: dose 2.5 mg/kg, route oral; settings: in vivo
Cytochrome P450 2C9 = Cytochrome P450 2C9 (Homo sapiens, UniProt P11712); assay: Inhibition of CYP2C9; assay type: ADME
Sequence of Cytochrome P450 2C9 (P11712 whole entry): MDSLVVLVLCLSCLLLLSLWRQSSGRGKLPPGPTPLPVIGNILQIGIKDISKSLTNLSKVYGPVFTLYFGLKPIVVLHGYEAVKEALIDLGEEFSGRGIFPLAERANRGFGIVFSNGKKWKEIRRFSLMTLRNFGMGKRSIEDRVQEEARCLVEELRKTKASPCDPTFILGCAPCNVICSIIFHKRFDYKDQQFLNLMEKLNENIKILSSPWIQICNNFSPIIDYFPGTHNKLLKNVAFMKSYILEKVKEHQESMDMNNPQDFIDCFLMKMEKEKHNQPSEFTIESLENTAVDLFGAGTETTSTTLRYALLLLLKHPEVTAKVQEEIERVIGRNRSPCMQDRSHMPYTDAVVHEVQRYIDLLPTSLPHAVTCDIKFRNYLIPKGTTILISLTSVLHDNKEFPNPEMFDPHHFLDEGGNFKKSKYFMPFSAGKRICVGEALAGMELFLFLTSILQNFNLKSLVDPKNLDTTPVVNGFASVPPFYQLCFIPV

[11] = Half life in Sprague-Dawley rat at 5 mg/kg, iv; assay type: ADME, organism-based; set-up: dose 5 mg/kg, route intravenous; settings: in vivo
Rattus norvegicus [12] = species: Rattus norvegicus; assay: GLP1 level in Zucker rat after 10 mins; assay type: functional; outline: as §1
[13] = Cmax in Sprague-Dawley rat at 5 mg/kg, po; assay type: ADME, organism-based; set-up: dose 5 mg/kg, route oral; settings: in vivo
Prolyl endopeptidase FAP = molecular target: T1, Prolyl endopeptidase FAP (Homo sapiens, UniProt Q12884); assay: Inhibition of FAPalpha
T1 sequence (Q12884 whole entry): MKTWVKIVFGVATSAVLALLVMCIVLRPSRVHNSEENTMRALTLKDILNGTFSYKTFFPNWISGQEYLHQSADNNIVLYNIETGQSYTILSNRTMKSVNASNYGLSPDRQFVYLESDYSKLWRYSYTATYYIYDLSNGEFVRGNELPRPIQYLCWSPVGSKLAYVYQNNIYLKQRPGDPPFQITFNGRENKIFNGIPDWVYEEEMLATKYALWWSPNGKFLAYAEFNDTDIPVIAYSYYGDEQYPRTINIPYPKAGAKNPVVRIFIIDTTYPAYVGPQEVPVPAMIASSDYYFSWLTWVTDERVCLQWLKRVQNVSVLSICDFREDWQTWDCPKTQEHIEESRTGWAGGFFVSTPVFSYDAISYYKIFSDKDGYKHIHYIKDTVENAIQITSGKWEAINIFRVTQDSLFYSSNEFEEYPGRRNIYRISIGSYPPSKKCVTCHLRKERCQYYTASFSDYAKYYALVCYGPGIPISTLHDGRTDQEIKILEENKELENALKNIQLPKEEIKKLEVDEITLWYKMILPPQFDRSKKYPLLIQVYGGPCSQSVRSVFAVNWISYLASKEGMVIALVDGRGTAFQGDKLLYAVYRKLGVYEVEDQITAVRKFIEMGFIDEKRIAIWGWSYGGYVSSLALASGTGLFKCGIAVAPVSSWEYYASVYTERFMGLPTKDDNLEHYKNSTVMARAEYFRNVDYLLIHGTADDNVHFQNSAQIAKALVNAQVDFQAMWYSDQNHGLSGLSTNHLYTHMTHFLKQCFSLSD

[14] = AUC in Sprague-Dawley rat at 5 mg/kg, po; assay type: ADME, organism-based; set-up: dose 5 mg/kg, route oral; settings: plasma
[15] = Tmax in cynomolgus monkey at 2.5 mg/kg, po; assay type: ADME, organism-based, Macaca fascicularis; set-up: dose 2.5 mg/kg, route oral; settings: in vivo
Salmonella typhi = assay: Mutagenicity against Salmonella typhi by miniAmes test upto 2 mg/well; assay type: functional, organism-based; settings: Salmonella enterica subsp. enterica serovar Typhi
[16] = Tmax in Sprague-Dawley rat at 5 mg/kg, po; assay type: ADME, organism-based; set-up: dose 5 mg/kg, route oral; settings: in vivo
Canis familiaris = assay: Electrocardiographic activity in dog upto 28 ug/ml, iv; assay type: functional, organism-based; settings: Canis lupus familiaris
Outline: (§2)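 Hemodynamic and electrocardiographic profile recorded in anesthetized rats or dogs given the drug intravenously, at plasma concentrations up to 28 µg/mL.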

Rattus norvegicus [17] = species: Rattus norvegicus; assay: Reduction in postprandial glucose excursion in Zucker rat measured as AUC glucose (0-240 min); assay type: functional, organism-based; set-up: time < 4 hr; outline: as §1
[18] = Oral bioavailability in Sprague-Dawley rat at 5 mg/kg, po; assay type: ADME, organism-based; settings: in vivo
Rattus norvegicus [19] = assay: Electrocardiographic activity in rat upto 28 ug/ml, iv; assay type: functional, organism-based; outline: as §2

## C#C[C@H]1CC[C@@H](C#N)N1C(=O)CNC1(C)CCN(c2cc(C(=O)O)ccn2)CC1
Mus musculus
  Activity: inactive
Rattus norvegicus [1]
  Activity: 39 ng/mL
[2]
  AUC(0-t) at 24 h: 36000 ng·h/mL
[3]
  Vd: 2.2 L/kg
Cytochrome P450 3A4
  IC50: > 30 µM
[4]
  concentration at 4 h: 18 ng/mL
Rattus norvegicus [5]
  Activity: 50%
[6]
  AUC(0-t) at 24 h: 39000 ng·h/mL
[7]
  Cmax: 300 ng/mL
[8]
  Cmax: 140 ng/mL
Dipeptidyl peptidase 2
  Ki: > 30 µM
[9]
  clearance: 8.5 mL/min/kg
Dipeptidyl peptidase 9
  Ki: > 30 µM
[10]
  half-life: 2 h
Cytochrome P450 2C9
  IC50: > 30 µM
[11]
  half-life: 6.8 h
Rattus norvegicus [12]
  Activity: 29 pM
[13]
  Cmax: 370 ng/mL
Prolyl endopeptidase FAP
  Ki: > 30 µM
[14]
  AUC: 2100 ng·h/mL
[15]
  Tmax: 2.7 h
Salmonella typhi
  Activity: inactive
[16]
  Tmax: 4.7 h
Canis familiaris
  Activity: Active
Rattus norvegicus [17]
  AUC: 12500 mg/dL·min
[18]
  bioavailability: 28%
Rattus norvegicus [19]
  Activity: Active
